Source: publication PMC6560181 (Cell chemical biology, 2018)

What was measured:
[1] = Carboxyfluorescein leakage from lipid vesicles; settings: vesicles containing lipid A
Summary of the method: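 CF-loaded vesicles (50 mM CF; final lipid 5 µM) were made of POPC, POPC/POPG 4:1 or POPC/lipid A 4:1 in 10 mM HEPES pH 7.4 with 150 mM NaCl. Vesicles were exposed for 20 min to lipopeptide at 128–0.06 µg/mL. Leakage was read as CF de-quenching (ex 485 nm, em 520 nm).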

[2] = system: mcr isolates of K. pneumoniae and Escherichia coli; test: MIC against mcr isolates; assay type: cell-based; settings: mcr isolates (Table S4)
[3] = system: polymyxin-resistant P. aeruginosa strain FADDI-PA070; test: Static time-kill study; assay type: cell-based; settings: for log10 CFU/mL kill: 32 μg/mL, 1–4 h polymyxin B, 0.5–6 h octapeptin C4; for antimicrobial effect in time-kill: 1 or 4 μg/mL
[4] = Mouse nephrotoxicity model, kidney histopathology; assay type: in vivo, mice; settings: 12 mg/kg sc every 2 h, accumulated dose 72 mg/kg
E. coli ATCC 25922 cells [5] = test: Inner membrane permeabilisation, SYTOX Green flow cytometry; assay type: cell-based; settings: 1 h at 37°C
human red blood cells = test: Haemolysis of human red blood cells; assay type: cell-based; settings: concentrations up to 100 μg/mL
[6] = system: polymyxin-resistant clinical isolates of P. aeruginosa, A. baumannii and K. pneumoniae; test: MIC by broth microdilution, polymyxin-resistant clinical isolates; assay type: cell-based
[7] = system: polymyxin-susceptible strains of P. aeruginosa and K. pneumoniae; test: MIC by broth microdilution, polymyxin-susceptible strains; assay type: cell-based
E. coli ATCC 25922 cells [8] = test: Membrane depolarisation diSC3-5 assay; assay type: cell-based; settings: 30 min incubation
[9] = set-up: species or system mice; settings: mouse, in vivo, iv, 10 mg/kg
[10] = assay type: in vitro ADME; settings: rat
[11] = Acute toxicity after subcutaneous dose in mice; assay type: in vivo; settings: subcutaneous dose of 40 mg/kg
[12] = system: P. aeruginosa FADDI-PA070; test: MIC against P. aeruginosa FADDI-PA070; assay type: cell-based

Row | Substance | leakage from lipid vesicles [1] | MIC [2] [µg/mL] | log10 CFU/mL kill [3] | antimicrobial effect in time-kill [3] | kidney histopathology lesions [4] | membrane disruption (SYTOX Green uptake) (E. coli ATCC 25922 cells [5]) | haemolysis (human red blood cells) | MIC [6] [µg/mL] | MIC [7] [µg/mL] | membrane depolarisation (E. coli ATCC 25922 cells [8]) | half-life [9] [h] | total clearance [9] [mL/min/kg] | final log10 CFU/mL reduction ([3]; 24 h, after regrowth) | plasma protein binding [10] [%] | acute toxic effects [11] | MIC [12] [µg/mL]
1 | colistin | destabilised the membrane | 4 to 16 | poor killing activity | no antimicrobial effect | severe Grade 1–2 lesions | disrupted both the outer and inner membranes | no detectable haemolysis | 4 to 128 | 0.25 to 1 | induced membrane depolarisation |  |  |  |  |  | 
2 | polymyxin B | destabilised the membrane | 4 to 16 | six | no antimicrobial effect |  | disrupted both the outer and inner membranes |  | 4 to 128 | 0.25 to 1 | induced membrane depolarisation | 3.6 | 7.3 | three | 83 | acute toxic effects | ≥ 128
